This note sets out measurements from the RNAGym collection of RNA variant scans (doi:10.1126/science.aae0568).

This sample holds only a part of the variants without activity. Bounds are passed on as bounds.

Sequences and labels used below:
B1: tRNA (parent)
chain: GUUCCGUUGGCGUAAUGGUAACGCGUCUCCCUCCUAAGGAGAAGACUGCGGGUUCGAGUCCCGUACGGAACG

The variants in this series derive from B1. Put plainly: yeast fitness relative to wild type (ratio to wild type); higher = fitter; tRNA-Arg(CCU), competitive growth, 37 C, YPD. The procedure, abridged:
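Variants of the tRNA-Arg(CCU) gene were chemically synthesised with a 3% per-site mutation rate across 69 sites and placed at the native genomic locus in Saccharomyces cerevisiae. Six parallel replicates of the pooled strains were competed in YPD at 37°C for 24 hours, and gene amplicons from the start and end populations were read by 100-nucleotide paired-end sequencing. Darwinian fitness relative to wild type was derived from changes in genotype frequencies. Genotypes required ≥ 100 starting reads, and estimates < 0.5 were set to 0.5.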
Turning to GUGCGGUUGGCGUAAUGGUCACGCGUCUCCCUCCUAAGGAGAAGACUGCGGGUUCGAGUCUCGUACGGAACG, the yeast fitness is not above 0.5.

Take GUUCCGUUGGCGUAUUGGUAAGGCGUCUCCUUCCUAAGGAGAAGACUGCGGGUUCGAGUCCCGUACGGAACG: the yeast fitness is 0.536. With GUUCAGUUGGCGUUAUGGUAACGCGUCUCCGUCCUAAGGAGAAGACUGCGGGUUCGAGUCCCAUACGGAACG the figure was not above 0.5; with GUUCCGUUGGCGUAAUCGUAACGCGUGCCCCUCCUAAGGAGAAGACUGCGGGUUCGAGUCCCGUUCGGAACG, not above 0.5; with GUUCCGUUAGUGUAAUGGUAACGCGUCUUCCUCCUAAGGAGAAGACUGCGGGUUCGAGUCCCGUUCGGAACG, not above 0.5. Consider GUUCCGUUGGCGUAAUGGUAGCGCGUCGCCCUCCUAAGGAGAAGACUGCGGGUUCGAGUCCGGUACGGAACG, for which the yeast fitness is not above 0.5. As for GUUCCGUUGGCGUAAUCGUAACGCGUCUUCCUCCUACGGAGAAGACUGCGGGUUCGAGUCCCGUACGGUACG, the yeast fitness is not above 0.5.

For GUUCCGUUGGUGUAAUGGUAACGCGUCUCCCUCCUUAGAAGAAGACUGCGGGUUCGAGUCCCGUACGGAACG, the yeast fitness was not above 0.5.

As to GUUCCGUUGGCGUAAUGGAAACGCGUCUCCCUCCUAAGGAGAAGAUUGCGGGUUCGAGUCCCGUACAGAACG, the yeast fitness was found to be 0.957. In the case of GUUCCGUUGGCGUAAUGGUAACGCGUCUCCCUCCUCAGGAGAAGACUCCGGGUUCGAGUCCCGUACGGAACG, the yeast fitness is not above 0.5. As for GUUCCGUUGGCGUAAUGGUAACACGUCUCGCUCCUAAGGAGAAGACUGCGGGUUCGAGUCCCGUACGGAACG, the figure is 0.527.

Turning to GUUCCCUUGGCGUAAUGGUGACGCGUCUCCCUCCUAAGGAGCAGCCUGCGGGUUCGAGUCCCGUACGGAACG, the yeast fitness was not above 0.5. Consider GUUCCGUUGGCGUAAUGGUAGCACGUCUCCCUCCUAAGGAGAAGCCUGCGGAUUCGAGUCCCGUACGGAACG, for which the yeast fitness worked out at 0.517. For the variant GUUCCGUUGGCGUUAUGAUAACGCGUCUCACUCCUAAGGAGAAGACUGCGGGUUCGAGUCCCGUACGGAACG, the yeast fitness is not above 0.5. For GUUCCGUUAGCCUAAUGGUAACGCGUCUCCCUCCUAAGGAGAAGACUGCGGGUUCGAGUCCCGUGCCGGACG, the yeast fitness was not above 0.5. For the variant GUUCCGUUGGCGUAGUGGUAACGCGUCUCCCUUCUAAGGAGAAGACUGCAGGUUCGAGUCCCGUACGGAACG, the yeast fitness was not above 0.5. For the variant GUUCCGCUGGCGUAAUGGUAACGCGUCUCCCUCCUAAGGAGAAGACUCCGGGUUCGAGUCCCGUACGGAACG, the yeast fitness is 0.828. For GUUCCGUUGGGGUAAUGGUAACGCGUCUCCCAGAUAAGGAGAAGACUGCGGGUUCGCGUCCCGUACGGAACG, the yeast fitness was not above 0.5. As to GUUUCGUUGGCGUAAAGGUUACGCGUCUCCCUCCCAAGCAGCAGACUGCGGGUUGGAGUCCCGUACGGAGCG, the yeast fitness is not above 0.5. As for GUUCCGUUGGCGUAAUGGUAACGCGUCUCCGUCCUAAGGAGAAGACUGCGGGUUCGAGUCCCGCACAGAACG, the figure is not above 0.5; as for GUUCCGUUGGCAUAAUGGUAACGCGUCUCCCUCCUCCGGAGAAGACUGCGGGGUCGAGUCCCGUACGGACCG, not above 0.5. As to GUUCCGCUGGCGUCAUGGUAACGCGUCUCGCUCCUAAGGCGAUGACUGCGGGUUUGAGUCCCGUACGGAACG, the yeast fitness is 0.64. With GUUCCGUUGCCGUAAUGGUAACGCGCCUCCCUCCUAAGGAGAAGGCUGCGGGUUCGAGUCCCGUCCGGAACG the figure was 0.635; with GUUCCGUUGGCGUAAUGGUAACGCGUCUCACUCCUAAGGAGUAGACUGCGGGUUUGAGUCCCGUAAGGAACG, 0.531. For GUUCCGUUGGCGUAAUGGUAACGCGUCUCCCUCCUAAGGAGUAGACUGCGGGUUCGAGUCGCGUCGGGAACG, the yeast fitness amounted to 0.89. With GUUGCGUGGGCGUAAUGGUAACGCGUCUCCCUCCCAAGGAGAAGACUGCGGGGUCGAGUCCCGUACGGAACG, the yeast fitness is not above 0.5. As for GUCCCGUCGGCGUAAUGGUAACGCGUCUCGCUCCCAAGGAGGAGACUGUGGGUUCAAAUCCCGUACGGACCG, the figure is not above 0.5; as for GUUCCGUUGGCGUAAUGGUAACGCGUCUCCCUCCUAAGGAGAAGACCGCGGGUUCGAGUUCCGUACGGAACG, 0.722.

GUUCCGUCAGCGUAAUGGUCACGCGUCUCCCUCCUAAGGAGAAGACUGCGGGUUCGAGUCCCGUACGGAUCG: the yeast fitness is not above 0.5. Turning to GUUCCGUUGGCGUAAAGGUAACGCGUCUCCCUCCUAAGGAGAGGCCUGCGGGUUCGAGUCCCGUACGGAACG, the yeast fitness was not above 0.5. As to GUUCCGUUGGCGUAAUGGUACCGCGUCUCCCUCCUAAGGAGAAGACUGCGGGUUCGAGUCCCGUAAGGAACG, the yeast fitness came to 0.527.

For GUUCCGUUGGCGUAAUGGUAAAGCGUCUCCCUCCAAAGGAGAAGACUGCGGGUUCGAAUCCCGUACGGAACG, the yeast fitness is not above 0.5. As to GUUCCGUUGGCGUAAUGGUAACGCGUCUCCCUCCUCAGGAGAAGACUGCGGGUUCGAGUCCCGUUCGGAACG, the yeast fitness came out at 0.667. On to GUUCCGUUGGCGUAAUGGUAACGCGUCUCCCUCCUAAGGAGAAGACUGCGGGUUCCAGUCUCGUACGGAACG, for which the yeast fitness was 0.747.

GUUCCGUUGGCGUGAUGGUAACGCGGCUCCCUCCUAAGGAGACGACUGCGGGUUCGAGUCCCGUACGAAACG: the yeast fitness is not above 0.5.

Turning to GUUCCAUUGGCGUAAUGGUAACGUGUCUCCAUCCUAAGGAGACGACUGCGGGCUCGAGUCCCGUACGGAACG, the yeast fitness is not above 0.5. Consider GUUCCGUUGGCGUAAUGGUAACGCGUCUCCCUCCUAAGGAGAAGACUGCGGGUUCGAGUCUCGUUCGGAACG, for which the yeast fitness was determined as 0.724. For GUUCCGUUGGCGUAAUGGUAACGCGUCUCCCUCCUAAGGAGAAGACUGCGGGAUCGAAUCCCGUACGUAACG, the yeast fitness is not above 0.5. Consider GUUCCGUUGGCGUAAUGGUAACGCGUCUCCGUCCUAAGGAGAAGACUGCGGGUUCGAGUCGCGUACGGAACG, for which the yeast fitness came out at 0.623. Consider GUUCAGUUGGCGUAAUGGUACCGAGUCUCCCUCCUAAGGAGAAGACUGCCGGUUCGAGUCCCGUACGGAACG, for which the yeast fitness was not above 0.5.

As to GUUUCGUUGGCGUAAUGGUAACGUGUCUCCCUCCUAAGGAGAAGACUGCGGGUUCGAGUCCCGUACGGAACG, the yeast fitness is 0.944. Regarding GUUCCGUUGGCGUAAUGGUAACGCGUCUCCUUCCUAAGGAGAAGAGUGCAGGUUCGAGUCUCGUACGGAACG, the yeast fitness turned out to be 0.649.

Turning to GUUCCGUUGGCGUAAUGGUAACGCGUGUCCCUCCUAAGGAGAAGACUGCGGGUUCGAGUCCCGCACGGAACG, the yeast fitness is 0.693.

Regarding GUUCCGUUGGCGUUAUGGUAACGCGUCUCCCUCCUAAGGGGAAGUCUGCGGGUUCAAGUCCCGUACGGAACG, the yeast fitness was not above 0.5.

As for GUUCCGUUGGCGUAAUGGUAACGCGUCUCCCUCCUAAGCAGAAGACUGCGGGUUAGAGUCCCGUACGGAACG, the yeast fitness was found to be 0.643.

As to GUUGCGUUGGCGUAAUGGUAACGCGUCUCCCUCCUAAGGAGAAGACUGUGGGUUCGAGCCCCGUACGGAACG, the yeast fitness stood at 0.576. For GUUCCGUUGGCGUAAUGGUAACGCGUCCCUCUCCUAAGGAGAAGACUGCGGGUUCGAGUCCCGUACGGUACG, the yeast fitness amounted to 0.598. For the variant GUUCCGUUGGCGUAAUGGUAAGGCGUCUCGCUGCUAUGGAGAAGACUGCGGGUUCGAGUCGCGUACGGAACG, the yeast fitness was found to be 0.683. As for GUUCCGUUGGCGUAAUGGUAACGCGUCUCCCUCGUAAGGAGAAGACUGCGGGUUCGAGUCCCAUACGGACCG, the figure is not above 0.5; as for GUUCCGUUGGCGUGAUGGUAACGCGUCUCCCUCCUAAGGAGAAGACUCCGGGUUCGAGUCCCGUACGGAACG, 0.701; as for GUUCCAUUCGGGUAAUGGUAACGCGUCUCCCUCUUAAGGAGAAGACUGCGGGUUCGAGACCCGUACGGCACG, not above 0.5. In the case of GUUCUGUUGGCGUAAUGGUAACGCGUCUCCCUCCUAAGGAGAAGCCUGCGGGUUCAAGUCCCGUACGGAACG, the yeast fitness came out at 0.801. With GUUCCGUUGGCGUAAUGGUAACCCGUCUCCAUCCUUAGGAGAAGACUGCGGGUUCGAGUCCCGUACGGAACG the figure was not above 0.5. Regarding GUUCCGUUGGCGUAAUGGUAACGUGUCUCCCUCCUAAGGAGAAGACUGCGGGUUCGAAUGCCGUACGGAACG, the yeast fitness was found to be 0.897.

GUUACGUUGGCGUAAUGGUAACGCGUCUCCUUCCUAAGGAGAAAUCUGCGGGUUCGAGUCCCGUACGGAACG: the yeast fitness stood at 0.574.

For GUUCCGUUGGAGUAAUGGUACCGCGUCUCCCUCCUAAGGAGAAGACUGCGGGUUUGAGUCCUGUACCGAACG, the yeast fitness came to 0.529. With GUUAAGUUGGCGUAAUGGUAAAGCGUCGCCCUGCUAAGGAGAAGACUGCGGGUUCGGGUCCCGUACGGAACG the figure was not above 0.5; with GUUCUGUUGGCGUAAUGGUAACGCGUCUCCCUCCAAAGGAGAAAACUGCGGGUUCGAGUCCCGUACGGAACG, 0.558. Consider GUUCAGUUGGCGUAAUGGUAACGGGUCUGCCUCCUAAGGCGAUGACAGCGGGUUCGAGUACCGUACGGAACG, for which the yeast fitness was not above 0.5. Consider GUUCCGUUGGCGUAAUGGUUACGCGUGUACCUCCUAAGGAGAAGACUGCGGGUUCGAGUCCCGUGCGGAACG, for which the yeast fitness is not above 0.5. Regarding GUUCCGUUCGCGUAAUGGUAACGGGUCUCCCUCCUAAGGAGAAGACUGUGGGUUCGAGUCCCGUCCGGAACG, the yeast fitness is not above 0.5.

In the case of GUUCCGUUGGCGUGAUGGUAACUCGUCUCCCUCCUAAGGAGAAGACUGCGGGUUCGAAUCCCGUACGGAACG, the yeast fitness is not above 0.5. For GUUUCGUUGGCGUAAUGGUAACGCGUCUCCCUCCUUAGGCGAAGACUGCGGGUUCGAGUCCCGUACGGAACG, the yeast fitness is 0.64. As for GUUCCGUUGGCGUAAUGGAUACGCGUCUCCCUCCUAAGGAGAAGACUGCGGGCUCGAGUCCCGUACGGAACG, the figure is not above 0.5; as for GUUCCGUUGGCGUAAUGGUAACGCGUCUCCCUCCUAAGGAGAAGACUGCGGGUUUGAGUCCCGUACCGAACG, 0.677; as for GUUCCGUUGGCGUACUGGUGUCGCGUCUCCCUCCUAAGGAGAAGACUGCGGGUUCGAGUCCCGUAGGGAACG, not above 0.5. As for GUUCCGUUGGCGUAAUGGUAACGCGUCUCCCUCCUAAGGACAAGACUGCGGCUUCGAGUCCCGUUCGGAACG, the figure is not above 0.5; as for GUUCCGAUGGCGUAAUGGUAACGCGUCUCCCUCCUAAGGAGUAGGCUGCGGGUUCGCGUCCCGUACGGUACG, not above 0.5. On to GUUCCGUUGGCAUAAUGGUAACGCGUCUCCCUCCUAAGGAGAAGACUGCGGGUUCGAGUACCGUACGGAGCG, for which the yeast fitness is not above 0.5. Regarding GUUCCGUUGGCGUAAUGGUAAUGCGUCUCCCUCCUAAGGAGAAGACUGCGGGUUCGAGUCCCGUACGGCACG, the yeast fitness stood at 0.876. As for GUUCCGUUGGCGUAAUGAUAACGCGUCUCCGUCCUAAGGAGAAGACUGCGGGUUCGAGUCCCGUACGGAACG, the figure is 0.666; as for GUUCCGUUGGCGUAAUGGUCACGUGUCUCCCUCCUAAGGAGAAGACUGUGGGUUCGAGUCCCGUACGGAACG, 0.602. On to GUUACGUUGGCGUAAUGCUAACGCGUCUCCCUCCUAAGGAGAAGACUGCGGGUUCGAGUCCCGUACGGAACG, for which the yeast fitness worked out at 0.58. Take GUUGCGUCGGCGUAAUGGUAACGCGUCUCCCUCCUAAGGAGAAGACUGCGGGUUCGAGUCCCGUACGGAACG: the yeast fitness was determined as 0.89.

In the case of GUUCCGUUGACGUAAAGGUAACGCGUCUCCCUCCUAAGGAGAAGACUGAAGGUUCGAGUCCCGUACGCAACG, the yeast fitness is not above 0.5.
